Compound activity deposited in PubChem by several laboratories.
A selection: hits, their analogues and other compounds. The true share with any hit is near 2%.
FLuc stim CS – firefly luciferase counter-screen for stimulation assays | ATPlite luciferase biochemical, luminescence, 10 min; 0 = ATP-free wells, 1 = DMSO control | activation factor at 10 µM | 200,000 tested, under 10 active;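 active means luciferase activation factor, scaled between plate controls, of at least 2 with compound at 10 µM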
Target sequence (P08659 whole entry, looked up): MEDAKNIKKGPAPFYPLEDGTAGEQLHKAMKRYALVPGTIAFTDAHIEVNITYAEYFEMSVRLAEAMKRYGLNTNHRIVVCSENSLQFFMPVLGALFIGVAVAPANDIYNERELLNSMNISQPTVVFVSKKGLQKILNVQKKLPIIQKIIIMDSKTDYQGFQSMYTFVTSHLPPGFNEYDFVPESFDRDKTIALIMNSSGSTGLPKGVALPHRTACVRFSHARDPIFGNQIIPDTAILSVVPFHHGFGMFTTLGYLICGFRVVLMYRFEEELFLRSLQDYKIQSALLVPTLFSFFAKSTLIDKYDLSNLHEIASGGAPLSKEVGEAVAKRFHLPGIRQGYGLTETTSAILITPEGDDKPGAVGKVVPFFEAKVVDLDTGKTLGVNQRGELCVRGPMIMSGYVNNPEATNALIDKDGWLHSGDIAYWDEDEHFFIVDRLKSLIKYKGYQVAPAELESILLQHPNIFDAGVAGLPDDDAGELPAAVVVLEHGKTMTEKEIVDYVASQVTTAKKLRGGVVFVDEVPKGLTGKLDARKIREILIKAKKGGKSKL
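Assay system: Luciferase/luciferin detection reagent, cell-free biochemical luciferase assay / Also added: ATP substrate / Schedule: 10 min at ambient temperature / Measured by: luminescence measurement of luciferase light output / Benchmarks: low control with PBS replacing ATP, high control enzyme plus ATP without compound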
PPC-1+TRAIL kill – compounds killing PPC-1 cancer cells with TRAIL present (potentiator screen, no TRAIL-free arm) | hit rate 0.41% among 220,000 | cell killing (% activity), % at 4 µM or 5 µM | AID 1443 | PPC-1 cells + TRAIL, ATPLite viability luminescence;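 active means cell killing above 50% in the first pass at 4 µM, then a duplicate retest at 5 µM averaging 50% or more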
HSP90 refold inh – blocks HSP90-mediated luciferase refolding in reticulocyte lysate | inhibition, % at 5.6 µM | Rabbit reticulocyte lysate, luciferase refolding luminescence, 3 h | AID 1789 | hit rate 0.91% among 290,000;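 active means inhibition above the screen-wide mean plus 3 SD, computed separately per campaign, cut at about 16% in these data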;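 further: inhibitors lower the luminescence because luciferase stays unfolded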
TRAIL sens C8 – caspase-8 TRAIL sensitization | NB7+C8 cells + TRAIL, ATPlite viability luminescence | inhibition (viability loss, TRAIL sensitization), % at 10 µM | hit rate 1% among 360,000 | AID 624354;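 active means compounds causing at least 50% loss of cell viability in the single-dose screen, relative to plate controls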
FLuc inh counter – inhibits firefly luciferase, flagging false hits in luciferase inhibition screens. ATPLite firefly luciferase biochemical luminescence, 10 min. inhibition, % at 10 µM. hit rate 1.5% among 200,000. P08659;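 active means inhibition above about 50% when tested at 10 µM, limit read from the data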
A number is an active result; 0 = inactive; - = not tested or not shown.

SMILES	FLuc stim CS	PPC-1+TRAIL kill	HSP90 refold inh	TRAIL sens C8	FLuc inh counter
OCC1OC(n2cnc3c(NCc4ccccc4O)ncnc32)C(O)C1O (stereo not drawn)	-	-	-	76	-
Cc1ccc(N=c2c([N+](=O)[O-])nn(-c3ccc4c(c3)OCCO4)n2O)c(Cl)c1	0	0	17	-	0
CN(c1ccccc1)S(=O)(=O)c1ccc(-c2ccccc2)cc1	-	-	0	0	-
Nc1ccc(C(=O)Nc2nc3ccccc3s2)cc1	0	58.6	0	50.2	73.9
O=C(O)c1ccc(CN2C(=O)c3cccc4c([N+](=O)[O-])ccc(c34)C2=O)cc1	-	-	0	58	-
CC(=O)Nc1nccc(-c2cc(-c3ccccc3)no2)n1	-	0	0	-	-
Cc1ccc(Nc2nnc(SCC(=O)N(C)C3CCS(=O)(=O)C3)s2)cc1 (stereo not drawn)	0	0	0	0	76
Cc1cc(C(=O)Nc2sc3c(c2C#N)CCCC3)no1	0	0	0	52	84
Cc1ccc2c(c1)COc1c3ccc(C(=O)NCC4CC4)cc3nn1-2	-	0	-	0	-
C=CCNC(=O)c1c(Cl)cnn1-c1ccc(C)cc1	0	0	0	0	0
CCc1ccc(NC2=CC(=O)C(=O)c3ccccc32)cc1	-	-	-	93	-
CCCCOc1cccc(-c2cc(C(=O)NNC(=S)NCC)c3ccccc3n2)c1	0	0	0	0	0
CC1CCN(c2ccc(NC(=O)c3ccc([N+](=O)[O-])o3)cc2)CC1	-	-	-	94	-
O=C(Nc1ccc([N+](=O)[O-])cc1)Nc1nc(-c2ccc(Cl)s2)cs1	0	67.4	0	0	0
CNC(=O)COC(=O)c1ccc(-c2nc3ccccc3s2)s1	0	66	0	0	81
CCN1C/C(=C/c2ccc(OC)c(O)c2)C(=O)/C(=C/c2ccc(OC)c(O)c2)C1	0	50.5	0	0	0
CC(C)Cc1cc(C(=O)Nc2sc3c(c2C#N)CCC3)no1	0	0	0	0	0
COc1ccc(CN2C(=O)c3ccccc3C2c2nnnn2-c2c(C)cccc2C)cc1OC (stereo not drawn)	-	-	-	0	-
COc1ccc(NC(=O)c2cc3ccccc3o2)cc1	0	0	0	0	53
COc1ccc(S(=O)(=O)NC(=O)C2(C)CCN2C(=O)C(C)(C)c2ccccc2)cc1 (stereo not drawn)	-	-	-	0	-
O=C(COc1ncnc2ccccc12)c1ccc(Cl)cc1	0	0	0	0	80
COc1cccc(-n2c(SCC(=O)N3CCCCC3)nc3c([nH]c4ccccc43)c2=O)c1	0	0	0	53.7	0
Nc1ncnc2c1ncn2[C@@H]1O[C@H](CO)[C@@H](O)[C@H]1O	0	0	0	0	0
CN(C)c1nc(Nc2ccccc2)nc(N(C)C)n1	0	0	0	0	0
O=C(Cc1ccccc1)Nc1cccc([N+](=O)[O-])c1	0	0	0	0	0
SMILES	FLuc stim CS	PPC-1+TRAIL kill	HSP90 refold inh	TRAIL sens C8	FLuc inh counter
C=C1C(=O)c2sccc2C(c2ccc(OC)c(OC)c2)C1COC(C)=O (stereo not drawn)	-	-	-	93	-
CCOC(=O)c1c(C)nc2c(C)cccn12	0	0	0	0	0
Cc1sc2ncnc(N=Nc3c(O)[nH]c4ccccc34)c2c1C	0	0	0	0	50
c1cn2c(NC3CCCC3)c(-c3ccc(N4CCOCC4)cc3)nc2cn1	0	0	-	0	81.1
C[C@]12CC[C@H](O)CC1=CCC1C2CC[C@@]2(C)C1CC[C@@H]2NC(=O)[C@@H](N)Cc1cnc[nH]1 (stereo partly drawn)	-	-	-	0	-
CC1OC2CC(=O)OC2C2=C1C(=O)c1c(O)cccc1C2=O (stereo not drawn)	-	-	-	94	-
CC(C)Cc1cc(C(=O)Nc2ccc(Br)cc2)no1	-	0	0	0	-
O=C(Nc1ccc2c(c1)OCO2)c1ccc2c(c1)OCO2	0	0	0	71	83
O=C1c2ccccc2C(=O)N1/N=C/c1ccc(O)c(O)c1	0	0	0	0	74
COc1cc(CCNC2=CC(=O)c3ncccc3C2=O)ccc1O	-	-	-	58	-
COCc1cccc(-c2csc(C(C)(O)c3cccc(F)c3)n2)c1 (stereo not drawn)	-	-	-	0	-
Cc1cc(N/N=C/c2ccc(O)c(C)c2O)nc(-c2ccccc2O)n1	0	64	0	0	0
Cc1cccc2[nH]c(CN(C)C(=O)CC3C(=O)NCCN3CC(C)(C)C)nc12 (stereo not drawn)	0	0	0	0	0
CC(C)/C=C1\CC/C(=C\c2cccnc2)C1=O	0	0	0	0	0
O=C1/C(=C/c2cccs2)Sc2ccccc21	0	0	0	0	68
COc1cccc(C(C)(O)c2nc(-c3ccoc3)cs2)c1 (stereo not drawn)	-	-	-	0	-
N#CC1C(C#N)N2CCCN2C1c1ccc(Br)cc1 (stereo not drawn)	-	0	0	0	-
O=C(Nc1ccc2c(c1)CCC2)c1ccccc1	0	0	0	0	62
Cc1cccc(/C=C/c2nc3ccccc3c(=O)[nH]2)c1	0	0	0	55.0	67.8
C=CC(=O)Nc1cccc(Nc2nc(N[C@H]3CC[C@H](N(C)C)CC3)nc3c2ncn3C(C)C)c1	-	-	-	82.7	-
COc1ccc(-c2coc3cc(OC)ccc3c2=O)cc1	-	-	-	0	-
Cc1ccnc(NC(=O)c2ccc(N3C(=O)CCC3=O)cc2)c1	0	0	0	0	79
COC(=O)c1sc2nc(-c3ccco3)ccc2c1N	0	0	0	57	84
c1ccc(Nc2nc(-c3cccs3)cs2)nc1	0	0	0	0	68.1
O=C(O/N=C1/CCSc2ccccc21)c1ccc(F)cc1	0	0	0	0	88
SMILES	FLuc stim CS	PPC-1+TRAIL kill	HSP90 refold inh	TRAIL sens C8	FLuc inh counter
O=C(COc1ccccc1C(=O)Nc1ccccc1)NCCc1ccccc1	0	0	0	0	57
COc1ccc2nc(-c3ccccc3)[nH]c2c1	0	0	0	51	74
CCN(CC)CCOc1c(Br)ccc2c1sc1nc3n(c(=O)c12)CCC3	0	0	0	0	0
C#CCSc1nnc(-c2sc(-c3ccccc3)nc2C)n1C	0	0	0	80	0
COc1ccccc1C(=O)NCCn1cc(SCC(=O)NCC2CCCO2)c2ccccc21 (stereo not drawn)	-	-	0	0	-
CCN=C1NN=C(c2cc(C)n(Cc3ccco3)c2C)CS1	0	0	0	0	91
COC(=O)c1ccc(/C=N/Nc2nc(C)c(C)s2)cc1	-	0	0	0	-
COc1ccc(Nc2nnc(Cc3ccncc3)c3ccccc23)c(OC)c1	-	-	0	0	-
C[C@@H]1CN([C@@H](C)CO)S(=O)(=O)c2ccc(Br)cc2O[C@H]1CN(C)C(=O)C1CCC1	-	-	-	0	-
CCOc1ccc2nc(NC(=O)c3cccc(N4C(=O)CCC4=O)c3)sc2c1	-	-	-	56	-
Cc1cc(C(=O)Nc2sc3c(c2C#N)CCC(C)C3)no1 (stereo not drawn)	0	0	0	55	72
C#CCOCCOCCOCCNc1nc(N2CCN(C(=O)CCCCCCCCCCNC(=O)[C@H](CCCCN)n3cc(CCO)nn3)CC2)nc(N2CCN(C(=O)CCCCCCCCCCNC(=O)[C@@H]([C@H](C)O)n3cc(C)nn3)CC2)n1	-	-	-	0	-
O=C(/C=C/c1nc2ccccc2s1)N1CCCCCC1	0	0	0	0	62
